Legend:
Rattus norvegicus [1] = experiment: Antinociceptive activity in Wistar rat partial sciatic nerve ligation model assessed as reversal of mechanical allodynia at 100 mg/kg, ip after 120 mins (reference value: 2.9 +/- 0.3%); format: functional; details: route intraperitoneal
Rattus norvegicus [2] = experiment: Antinociceptive activity in Wistar rat partial sciatic nerve ligation model assessed as reversal of mechanical allodynia at 100 mg/kg, ip after 60 mins (reference value: 2.8 +/- 0.3%); format: functional; details: route intraperitoneal
Rattus norvegicus [3] = experiment: Antinociceptive activity in Wistar rat partial sciatic nerve ligation model assessed as reversal of mechanical allodynia at 100 mg/kg, ip after 30 mins (reference value: 2.9 +/- 0.3%); format: functional; details: route intraperitoneal
Rattus norvegicus [4] = experiment: Antinociceptive activity in Wistar rat chronic constriction injury model assessed as reversal of mechanical allodynia at 100 mg/kg, ip after 120 mins (reference value: 5.3 +/- 0.5%); format: functional; details: route intraperitoneal
Rattus norvegicus [5] = experiment: Antinociceptive activity in Wistar rat chronic constriction injury model assessed as reversal of mechanical allodynia at 100 mg/kg, ip after 60 mins (reference value: 4.9 +/- 1.0%); format: functional; details: route intraperitoneal
Rattus norvegicus [6] = experiment: Antinociceptive activity in Wistar rat chronic constriction injury model assessed as reversal of mechanical allodynia at 100 mg/kg, ip after 30 mins (reference value: 4.7 +/- 2.1%); format: functional; details: route intraperitoneal
Rattus norvegicus [7] = experiment: Antinociceptive activity in Wistar rat partial sciatic nerve ligation model assessed as reversal of cold allodynia at 100 mg/kg, ip after 120 mins (reference value: 1.5 +/- 0.5%); format: functional; details: route intraperitoneal
Rattus norvegicus [8] = experiment: Antinociceptive activity in Wistar rat partial sciatic nerve ligation model assessed as reversal of cold allodynia at 100 mg/kg, ip after 60 mins (reference value: 2.5 +/- 0.3%); format: functional; details: route intraperitoneal
Rattus norvegicus [9] = experiment: Antinociceptive activity in Wistar rat partial sciatic nerve ligation model assessed as reversal of cold allodynia at 100 mg/kg, ip after 30 mins (reference value: 4.1 +/- 1.0%); format: functional; details: route intraperitoneal
Rattus norvegicus [10] = experiment: Antinociceptive activity in Wistar rat chronic constriction injury model assessed as reversal of cold allodynia at 100 mg/kg, ip after 120 mins (reference value: 5.4 +/- 1.9%); format: functional; details: route intraperitoneal
Rattus norvegicus [11] = experiment: Antinociceptive activity in Wistar rat chronic constriction injury model assessed as reversal of cold allodynia at 100 mg/kg, ip after 60 mins (reference value: 6.3 +/- 1.9%); format: functional; details: route intraperitoneal
Rattus norvegicus [12] = experiment: Antinociceptive activity in Wistar rat chronic constriction injury model assessed as reversal of cold allodynia at 100 mg/kg, ip after 30 mins (reference value: 0.6 +/- 2.7%); format: functional; details: route intraperitoneal
Rattus norvegicus [13] = experiment: Antinociceptive activity in Wistar rat partial sciatic nerve ligation model assessed as reversal of tactile allodynia at 100 mg/kg, ip after 120 mins relative to control; format: functional; details: route intraperitoneal
Rattus norvegicus [14] = experiment: Antinociceptive activity in Wistar rat partial sciatic nerve ligation model assessed as reversal of tactile allodynia at 100 mg/kg, ip after 60 mins (reference value: 12.5 +/- 1.2%); format: functional; details: route intraperitoneal
Rattus norvegicus [15] = experiment: Antinociceptive activity in Wistar rat partial sciatic nerve ligation model assessed as reversal of tactile allodynia at 100 mg/kg, ip after 30 mins (reference value: 7.7 +/- 0.7%); format: functional; details: route intraperitoneal
Rattus norvegicus [16] = experiment: Antinociceptive activity in Wistar rat chronic constriction injury model assessed as reversal of tactile allodynia at 100 mg/kg, ip after 120 mins (reference value: 4.1 +/- 2.1%); format: functional; details: route intraperitoneal
Rattus norvegicus [17] = experiment: Antinociceptive activity in Wistar rat chronic constriction injury model assessed as reversal of tactile allodynia at 100 mg/kg, ip after 60 mins (reference value: 1.3 +/- 0.3%); format: functional; details: route intraperitoneal
Rattus norvegicus [18] = experiment: Antinociceptive activity in Wistar rat chronic constriction injury model assessed as reversal of tactile allodynia at 100 mg/kg, ip after 30 mins (reference value: 3.4 +/- 0.8%); format: functional; details: route intraperitoneal
Rattus norvegicus [19] = experiment: Antinociceptive activity in Wistar rat partial sciatic nerve ligation model assessed as reversal of spontaneous pain response at 100 mg/kg, ip after 120 mins (reference value: 1.2 +/- 0.1%); format: functional; details: route intraperitoneal
Rattus norvegicus [20] = experiment: Antinociceptive activity in Wistar rat partial sciatic nerve ligation model assessed as reversal of spontaneous pain response at 100 mg/kg, ip after 60 mins (reference value: 2.9 +/- 0.3%); format: functional; details: route intraperitoneal
Rattus norvegicus [21] = experiment: Antinociceptive activity in Wistar rat partial sciatic nerve ligation model assessed as reversal of spontaneous pain response at 100 mg/kg, ip after 30 mins (reference value: 3.2 +/- 0.3%); format: functional; details: route intraperitoneal
Rattus norvegicus [22] = experiment: Antinociceptive activity in Wistar rat chronic constriction injury model assessed as reversal of spontaneous pain response at 100 mg/kg, ip after 120 mins (reference value: 4.5 +/- 0.2%); format: functional; details: route intraperitoneal
Rattus norvegicus [23] = experiment: Antinociceptive activity in Wistar rat chronic constriction injury model assessed as reversal of spontaneous pain response at 100 mg/kg, ip after 60 mins (reference value: 4.6 +/- 0.6%); format: functional; details: route intraperitoneal
Rattus norvegicus [24] = experiment: Antinociceptive activity in Wistar rat chronic constriction injury model assessed as reversal of spontaneous pain response at 100 mg/kg, ip after 30 mins (reference value: 8.9 +/- 4.6%); format: functional; details: route intraperitoneal
Mus musculus [25] = experiment: Antinociceptive activity in Swiss albino mouse assessed as inhibition of formalin-induced flinching at 100 mg/kg administered 30 mins prior to test measured for 10 to 30 mins relative to control; format: functional
Mus musculus [26] = experiment: Antinociceptive activity in Swiss albino mouse assessed as inhibition of formalin-induced flinching at 100 mg/kg administered 30 mins prior to test measured up to 5 mins relative to control; format: functional
Mus musculus [27] = experiment: Antinociceptive activity in Swiss albino mouse assessed as inhibition of acetic acid-induced writhing at 100 mg/kg administered 30 mins prior to acetic acid-challenge measured for 30 mins relative to control; format: functional
Method in brief: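 Swiss albino mice (20–25 g, either sex); writhing induced by i.p. 0.1 mL of 2.0% v/v acetic acid given half an hour after test compound dosing.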

Mus musculus [28] = experiment: Neurotoxicity in Swiss albino mouse assessed as minimal motor impairment at 300 mg/kg after 4 hrs by rotarod test; format: toxicity, organism-based; design: dose 300 mg/kg; details: in vivo
Method in brief: (§1)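 Swiss albino mice of either sex, 20-25 g, dosed at 30, 100 and 300 mg/kg, three per group. Minimal motor impairment scored by rotarod at 0.5 and 4.0 h after dosing. Reported value is the lowest dose giving impairment in half or more of the mice.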

Mus musculus [29] = experiment: Neurotoxicity in Swiss albino mouse assessed as minimal motor impairment at 300 mg/kg after 0.5 hrs by rotarod test; format: toxicity, organism-based; design: dose 300 mg/kg; details: in vivo; method in brief: as §1

Compound | Activity (Rattus norvegicus [1]) [%] | Activity (Rattus norvegicus [2]) [%] | Activity (Rattus norvegicus [3]) [%] | Activity (Rattus norvegicus [4]) [%] | Activity (Rattus norvegicus [5]) [%] | Activity (Rattus norvegicus [6]) [%] | Activity (Rattus norvegicus [7]) [%] | Activity (Rattus norvegicus [8]) [%] | Activity (Rattus norvegicus [9]) [%] | Activity (Rattus norvegicus [10]) [%] | Activity (Rattus norvegicus [11]) [%] | Activity (Rattus norvegicus [12]) [%] | Activity (Rattus norvegicus [13]) [%] | Activity (Rattus norvegicus [14]) [%] | Activity (Rattus norvegicus [15]) [%] | Activity (Rattus norvegicus [16]) [%] | Activity (Rattus norvegicus [17]) [%] | Activity (Rattus norvegicus [18]) [%] | Activity (Rattus norvegicus [19]) [%] | Activity (Rattus norvegicus [20]) [%] | other results
CCN1CCc2c(c(C)nn2C(=O)Nc2cccc(C(F)(F)F)c2)C1 | 10.6 | 11.1 | 15.6 | 21.8 | 20.5 | 13.4 | 20.9 | 15.7 | 30.2 | 7 | 13.7 | 12.1 | 11.1 | 11.1 | 69.7 | 11.8 | 11.8 | 4.41 | 13.8 | 10.2 | Activity (Rattus norvegicus [21]): 20.7%; Activity (Rattus norvegicus [22]): 12.5%; Activity (Rattus norvegicus [23]): 15.2%; Activity (Rattus norvegicus [24]): 13.3%; inhibition in vivo at 100 mg/kg (Mus musculus [25]): 23.1%; inhibition in vivo at 100 mg/kg (Mus musculus [26]): 4.4%; inhibition in vivo at 100 mg/kg (Mus musculus [27]): 56.1%; Activity (Mus musculus [28]): Non-toxic; Activity (Mus musculus [29]): Non-toxic
CCN1CCc2c(c(C(C)(C)C)nn2C(=O)Nc2cc(C)ccc2C)C1 | 14.3 | 7.1 | 14.3 | 9.1 | 18.2 | 18.2 | 9.5 | 12.7 | 12 | 40.5 | 10.1 | 17.9 | 4.5 | 16.7 | 36.4 | 44.7 | 9.7 | 4.5 | 13.6 | 14.4 | Activity (Rattus norvegicus [21]): 4.9%; Activity (Rattus norvegicus [22]): 12.4%; Activity (Rattus norvegicus [23]): 19.8%; Activity (Rattus norvegicus [24]): 21.1%; inhibition in vivo at 100 mg/kg (Mus musculus [25]): 15.7%; inhibition in vivo at 100 mg/kg (Mus musculus [26]): 0%; inhibition in vivo at 100 mg/kg (Mus musculus [27]): 63.1%; Activity (Mus musculus [28]): Non-toxic; Activity (Mus musculus [29]): Non-toxic
CCN1CCc2c(c(C(C)(C)C)nn2C(=O)Nc2ccc(Cl)cc2)C1 | 11.1 | 16.7 | 11.1 | 2.2 | 11.7 | 20 | 10.6 | 17.2 | 18.2 | 10.5 | 10.8 | 17.8 | 28.5 | 3.5 | 15.1 | 12.8 | 13.8 | 13.8 | 6.3 | 13.9 | Activity (Rattus norvegicus [21]): 20.9%; Activity (Rattus norvegicus [22]): 12.5%; Activity (Rattus norvegicus [23]): 22.3%; Activity (Rattus norvegicus [24]): 18.3%; inhibition in vivo at 100 mg/kg (Mus musculus [25]): 68.3%; inhibition in vivo at 100 mg/kg (Mus musculus [26]): 3.5%; inhibition in vivo at 100 mg/kg (Mus musculus [27]): 15.8%; Activity (Mus musculus [28]): Non-toxic; Activity (Mus musculus [29]): Non-toxic
CCN1CCc2c(c(C)nn2C(=O)Nc2ccc(Br)cc2)C1 | 40 | 70 | 50 | 61.1 | 66.7 | 83.3 | 41.5 | 43.7 | 59.7 | 32.6 | 38.1 | 67.4 | 29.2 | 58.3 | 58.3 | 57.7 | 70.5 | 57.7 | 41.3 | 60.8 | Activity (Rattus norvegicus [21]): 56.7%; Activity (Rattus norvegicus [22]): 63.6%; Activity (Rattus norvegicus [23]): 65.1%; Activity (Rattus norvegicus [24]): 73.9%; inhibition in vivo at 100 mg/kg (Mus musculus [25]): 81.6%; inhibition in vivo at 100 mg/kg (Mus musculus [26]): 1.7%; inhibition in vivo at 100 mg/kg (Mus musculus [27]): 59.7%; Activity (Mus musculus [28]): Non-toxic; Activity (Mus musculus [29]): Non-toxic
CCN1CCc2c(c(C(C)(C)C)nn2C(=O)Nc2cc(C)ccc2F)C1 | 8.8 | 12.1 | 12.1 | 8.8 | 12.7 | 13.8 | 19.3 | 16.4 | 19.3 | 12 | 7.1 | 3.4 | 4.5 | 12.2 | 12.2 | 4.5 | 12.2 | 19.7 | 7.5 | 9.9 | Activity (Rattus norvegicus [21]): 15.5%; Activity (Rattus norvegicus [22]): 53.9%; Activity (Rattus norvegicus [23]): 20.5%; Activity (Rattus norvegicus [24]): 14.4%; inhibition in vivo at 100 mg/kg (Mus musculus [25]): 60.5%; inhibition in vivo at 100 mg/kg (Mus musculus [26]): 7%; inhibition in vivo at 100 mg/kg (Mus musculus [27]): 17.5%; Activity (Mus musculus [28]): Non-toxic; Activity (Mus musculus [29]): Non-toxic
NCC1(CC(=O)O)CCCCC1 [GABAPENTIN] | 55.8 | 91.3 | 86.2 | 75.7 | 78.6 | 92.9 | 32.1 | 58.2 | 54.1 | 35.6 | 42.9 | 58 | 58.5 | 56.1 | 43.1 | 50.7 | 59.4 | 35.4 | 82.4 | 94.2 | Activity (Rattus norvegicus [21]): 92.9%; Activity (Rattus norvegicus [22]): 88.8%; Activity (Rattus norvegicus [23]): 91.2%; Activity (Rattus norvegicus [24]): 71.2%
CCN1CCc2c(c(C(C)(C)C)nn2C(=O)Nc2cccc(C(F)(F)F)c2)C1 | 45.8 | 59.5 | 52.8 | 12.1 | 12.2 | 3.6 | 15 | 19.1 | 52.7 | 9.3 | 35 | 55.6 | 13 | 13 | 24.7 | 9.9 | 13.7 | 6.7 | 19.8 | 42.2 | Activity (Rattus norvegicus [21]): 87.3%; Activity (Rattus norvegicus [22]): 75.2%; Activity (Rattus norvegicus [23]): 65.6%; Activity (Rattus norvegicus [24]): 89.5%; inhibition in vivo at 100 mg/kg (Mus musculus [25]): 55.1%; inhibition in vivo at 100 mg/kg (Mus musculus [26]): 2.6%; inhibition in vivo at 100 mg/kg (Mus musculus [27]): 61.4%; Activity (Mus musculus [28]): Non-toxic; Activity (Mus musculus [29]): Non-toxic
